# XBP1 UPR activ: adaptive UPR (XBP1) activation; CHO-XBP1 luciferase reporter, IRE1-XBP1 UPR activation, luminescence; percent of tunicamycin response, DMSO as zero; AID 463104; activation, % at 20 µM; actives 0.33% (n = 330,000);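 active = versus positive control, 20 µM dose yields 30% or more activation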
#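 Material: CHO cell line with stable XBP1 luciferase reporter; buffer or medium: F12 medium containing 10% fetal bovine serum; compound: single point, 20 µM final compound, 1% DMSO; incubation: 6 h treatment, 37 °C; measured by: glow luminescence from Steady-Glo reagent; evaluation: activation, % of tunicamycin; control set: tunicamycin high, DMSO low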
# CHOP UPR activ: apoptotic UPR (CHOP) activation; CHO-CHOP luciferase reporter, luminescence; percent of tunicamycin response over DMSO baseline; actives 0.34% (n = 330,000); activation, % at 10 µM;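 active = at 10 µM dose, activation of 40% or more, normalized to positive control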
#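 Evaluation: % reporter activation, DMSO baseline versus tunicamycin full activation; System: CHO-CHOP luciferase reporter cell line; Input: 500 cells/well; Incubation: 6 h compound treatment, 37 °C; Measured by: Steady-Glo luciferase luminescence; Dosing: one dose, 10 µM in 0.5% DMSO; Buffer or medium: F12 medium, 10% FBS; Benchmarks: positive tunicamycin 10 µg/mL, negative DMSO alone.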
# 697 NFkB inh: inhibitors of the PMA/ionomycin-induced NF-kB reporter in 697 B cells | 697 B-cell NF-kB luciferase reporter, 16 h | inhibition, % at 4 µM | actives 0.33% (n = 330,000) | AID 435022; in the data active = inhibition above about 35%
# CHOP inh: inhibitors of CHOP induction in ER stress response; CHO-K1 CHOP-promoter luciferase, tunicamycin-induced, 15-18 h; inhibition, % at 10 µM; actives 3.8% (n = 220,000);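 active = compounds that reduced the stress-induced luciferase reporter signal by more than about 70% of percent inhibition, limit read from the data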
# Jurkat NFkB inh: inhibitors of the PMA/ionomycin-induced NF-kB reporter in Jurkat cells. PMA/ionomycin-induced NF-kB luciferase reporter, luminescence. inhibition, % at 4 µM. actives 0.53% (n = 330,000). AID 435003; in the data active = inhibition above about 50%
# A number is an active result; - = inactive; . = not tested or not shown. Shown is part of a subset that was picked to be rich in hits.
SMILES,XBP1 UPR activ,CHOP UPR activ,697 NFkB inh,CHOP inh,Jurkat NFkB inh
CCOC(=O)N1CCN(C(=O)C(=O)NN)CC1,-,-,-,-,-
CCOC(=O)[C@H]1[C@H]2COc3ccccc3[C@@H]2N2C(=O)c3ccccc3NC(=O)[C@@]12C,-,-,-,.,-
O=C(Nc1nc(-c2ccccc2)cs1)Nc1ccc(F)cc1F,-,-,-,88.6,-
CCOC(=O)c1ccc(NC(=O)c2nc[nH]c2C(=O)N2CCc3ccccc3C2)cc1,-,-,-,72.2,-
O=C(CN(Cc1ccccc1)S(=O)(=O)c1ccccc1)N/N=C/c1ccc([N+](=O)[O-])cc1,-,-,-,96.0,-
O=C(COC(=O)COc1ccc(Cl)cc1)Nc1ncc(Br)s1,-,-,-,.,-
Cc1cc(C)c(S(=O)(=O)/N=C2\C=C(Nc3ccc(C(=O)O)cc3)C(=O)c3ccccc32)c(C)c1,-,-,-,.,-
Cc1ccc(NCc2nnc(SCC(=O)Nc3ncc(C)s3)n2Cc2ccco2)c(C)c1,-,-,-,94,-
COc1ccc(/C=C/c2nc(N)nc(-c3ccccc3O)n2)cc1,-,-,-,78.4,-
Cc1cc(NC(=O)c2cc(-c3ccccc3)on2)n(-c2ccccc2)n1,-,-,-,76.1,-
Cc1cc(N2CCC(C)CC2)nc2cccc(O)c12,-,-,-,82,-
O=C(CCCOc1ccc(Cl)cc1Cl)NNC(=O)c1ccc(NC(=O)c2ccccc2)cc1,-,-,-,-,-
CC(C)(C)c1ccc(C(=O)Nc2ccccc2NC(=O)c2ccco2)cc1,-,-,-,72,-
CCCCn1c(N)c(N(CCOC)C(=O)c2ccc(S(=O)(=O)N3CCCCCC3)cc2)c(=O)[nH]c1=O,-,-,-,.,-
N#Cc1nc(-c2ccc(F)cc2)oc1NCc1ccccc1,-,-,-,81.7,-
COc1cc(-c2cc(C(=O)Nc3ccc(S(=O)(=O)NCc4ccco4)cc3)c3ccccc3n2)cc(OC)c1OC,-,-,-,79,-
CCN(C(=O)COC(=O)c1ccc(=O)n(Cc2ccccc2)n1)C1CCS(=O)(=O)C1 (centres undefined),-,-,-,.,-
O=C(Cc1cccs1)NCc1ccccc1Br,-,-,-,.,-
O=C(/C=C\c1ccccc1)Nc1ccc(NC(=O)c2ccco2)cc1,-,-,-,94.9,-
COc1ccc(/C(O)=C/c2nc3ccc(C(=O)NCCc4cccc(C)c4)cc3[nH]c2=O)cc1OC,-,-,-,72.8,-
CC(=O)OCc1c(C(F)(F)F)nn(C)c1Oc1ccccc1,-,-,-,-,-
Cc1ccc(NC(=O)c2c(C(F)(F)F)nn(C)c2SCc2cccc(C(F)(F)F)c2)cc1C,-,-,-,-,-
C/C(=N\NC(=O)CNC(=O)C(c1ccccc1)c1ccccc1)c1ccc(C(C)(C)C)cc1,-,-,-,86,-
Cc1ccc(OCCn2c(C)c(/C=N/n3cnnc3)c3ccccc32)cc1,-,-,-,81.0,-
O=Cc1ccc(Cl)c(Cl)c1,-,-,-,.,-
SMILES,XBP1 UPR activ,CHOP UPR activ,697 NFkB inh,CHOP inh,Jurkat NFkB inh
CC(C)C1N(S(=O)(=O)c2ccccc2)CCN1S(=O)(=O)c1ccccc1,-,-,-,75.8,-
CC(=O)Nc1ccc(NS(=O)(=O)c2ccc(-c3cnc(C4CC4)o3)cc2)cc1,-,-,-,.,-
N.N.N.N.N.N.N.N.N.N.N.N.N.N.O.O.[Cl-].[Cl-].[Cl-].[Cl-].[Cl-].[Cl-].[Ru+4].[Ru+5].[Ru+5],.,.,.,-,.
Cc1ccc(/C=C/C(=O)N2CCC(Cc3ccccc3)CC2)cc1,-,-,-,87,-
CCOC(=O)c1c(C)[nH]c(C(=O)COC(=O)C(C)Oc2ccc(Cl)cc2Cl)c1C (centres undefined),-,-,-,75,-
CCOc1cc(CNc2ccc(N3CCCCC3)cc2)cc(Br)c1OCC(=O)NC(C)(C)C,-,-,-,-,-
CCc1c(C)nc(Nc2nc(C)c3cc(OC)ccc3n2)[nH]c1=O,-,-,-,-,-
CN(c1ccccc1)S(=O)(=O)c1ccc(Cl)c(C(=O)NCc2ccccc2CN2CCCC2)c1,-,-,-,.,-
c1ccc2[nH]c(-c3cscn3)nc2c1,.,.,.,-,.
COc1ccc(/C=C/C(=O)OCC(=O)Nc2cc3oc4ccccc4c3cc2OC)cc1,162.5,115.1,-,-,-
Cc1ccc(N2C(=O)CC(Sc3nc(C)cc(C)n3)C2=O)cc1 (centres undefined),-,-,-,.,-
Cc1ccc(CNc2oc(COc3ccccc3Cl)nc2C#N)cc1,-,-,-,85.3,-
COc1cc(/C=N/N=C(/N)c2nonc2N)cc(Br)c1OCc1cccc(C)c1,-,-,-,71,-
COc1ccc(CCNC(=O)c2cc(-c3ccccc3)c(N3CCOCC3)s2)cc1OC,-,-,-,.,-
Cc1nc([N+](=O)[O-])c(Br)n1CC(=O)c1ccccc1,-,-,-,-,-
CN(CC(=O)Nc1nc2ccccc2s1)S(=O)(=O)c1ccc(Cl)cc1,-,-,-,84,-
C#CCOCCOCCOCCNc1nc(N2CCN(C(=O)[C@H]([C@@H](C)CC)n3cc([C@@H](N)Cc4ccc(O)cc4)nn3)CC2)nc(N2CCN(C(=O)[C@H](CCCCN)n3cc([C@@H](N)CC(C)C)nn3)CC2)n1,-,-,-,-,-
C=CCN=C1NN=C(c2cc(C)n(CCOC)c2C)CS1,-,-,-,80,-
CC(=O)Nc1cccc(NC(=O)CSc2ncc(C(=O)Nc3ccccc3)c(=O)n2C)c1,-,202,-,.,-
CCCCCCn1c(CN2CCCCC2CC)nc2c1c(=O)n(C)c(=O)n2C (centres undefined),-,-,-,92,-
COC(=O)c1c(C)[nH]c(C(=O)N2CCN(c3ccc(OC)cc3)CC2)c1C,.,.,.,-,.
Cc1nn(Cc2ccccc2)c(C)c1/C=N/NC(=O)CNc1cccc(C(F)(F)F)c1,-,-,-,70.2,-
CC(=O)OCCN(Cc1ccccc1)Cc1ccc2c(c1)OCO2,-,-,-,70.3,-
Cc1ccc2nc(-c3cccc(NC(=O)c4ccc5c(c4)OCCO5)c3)oc2c1,-,-,-,-,-
CC(/C=C1\N=C(SCc2ccccc2Cl)SC1=O)=C\c1ccccc1,-,-,-,76,-
SMILES,XBP1 UPR activ,CHOP UPR activ,697 NFkB inh,CHOP inh,Jurkat NFkB inh
CC(C(=O)N1CCN(c2ccc(Cl)cc2)CC1)c1ncc(C(F)(F)F)cc1Cl (centres undefined),-,-,-,71.0,-
O=C(Nc1ccc2c(c1)OCCO2)C1CCCN1C(=O)Nc1ccc(F)cc1 (centres undefined),-,-,-,.,-
CCOC(=O)c1oc2ccc(S(=O)(=O)n3nc(-c4ccccc4)cc3N)cc2c1C,-,-,-,85.2,-
O=C(/C=C/c1cccc(Cl)c1)c1ccc([N+](=O)[O-])o1,-,-,-,.,-
O=C(COC(=O)c1ccccc1C(=O)c1ccc(Cl)c([N+](=O)[O-])c1)NC1CC1,-,-,-,106,-
CC(=O)Nc1cccc(NC(=O)CSc2ncc(C(=O)Nc3ccc(F)cc3)c(=O)n2C)c1,-,-,-,.,-
Cc1ccc(N2C(=NC(=O)c3ccccc3)SC3CS(=O)(=O)CC32)cc1 (centres undefined),-,-,-,.,-
O=C(CSc1nnc(-c2ccc(Br)cc2)o1)Nc1cccc2ccccc12,-,-,-,70,-
Cc1ccc2c(c1)N(S(=O)(=O)c1ccc(CN3C(=O)c4cccnc4C3=O)s1)CCO2,-,-,-,.,-

# Compound activity as filed in PubChem BioAssay.
